Converted amounts (≈) assume the structure as drawn. The source made the active and inactive calls. No cut-off for these calls is given here.
Experiments:
[1] = tested on: Mycobacterium tuberculosis; assay: fT>MIC for >= 1 log reduction in CFU count in Mycobacterium tuberculosis H37Rv in using simulated dose of at 100 mg assessed as time during compound concentration exceeds MIC of 0.12500 ug/ml assuming 15% unbound compound concentration by one compartment human pharmacokinetic model; format: functional
Procedure, shortened: (§1)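 A one-compartment PK model was fitted to human data to get median parameters. It simulated steady-state total and free concentrations for 100, 200 or 400 mg once daily, assuming 5, 7, 10 or 15% unbound drug. Free T>MIC was computed against MICs of 0.03125–0.25 µg/ml and compared with the mouse-derived T>MIC target for 1-log10 kill.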

[2] = Elimination half life in BALB/c mouse up to 1456 mg/kg, po administered as single dose; format: ADME, organism-based; set-up: route oral; settings: in vivo, read-out: beta t1/2 (converted)
Procedure, shortened: (§2)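 Uninfected 6-week female BALB/c mice received single oral gavage doses of 3–1,458 mg/kg as a cyclodextrin-micelle suspension. Three mice per time point were bled by cardiac puncture under isoflurane at 0.5–120 h. Serum levels were measured by validated HPLC-UV (standards 0.20–50 µg/ml).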

[3] = tested on: Mycobacterium tuberculosis; assay: Antitubercular activity against Mycobacterium tuberculosis H37Rv infected in BALB/c mouse at 12.5 mg/kg, po for 5 days relative to control; format: functional, organism-based; set-up: dose 12.5 mg/kg
[4] = tested on: Mycobacterium tuberculosis; assay: fT>MIC for >= 1 log reduction in CFU count in Mycobacterium tuberculosis H37Rv in using simulated dose of at 100 mg assessed as time during compound concentration exceeds MIC of 0.06250 ug/ml assuming 15% unbound compound concentration by one compartment human pharmacokinetic model; format: functional; procedure, shortened: as §1
[5] = tested on: Mycobacterium tuberculosis; assay: fT>MIC for >= 1 log reduction in CFU count in Mycobacterium tuberculosis H37Rv in using simulated dose of at 100 mg assessed as time during compound concentration exceeds MIC of 0.25000 ug/ml assuming 10% unbound compound concentration by one compartment human pharmacokinetic model; format: functional; procedure, shortened: as §1
[6] = tested on: Mus musculus; assay: Toxicity in BALB/c mouse assessed as adverse effect up to 1456 mg/kg, po administered as single dose; format: organism-based; set-up: route oral; settings: in vivo; procedure, shortened: as §2
[7] = tested on: Mycobacterium tuberculosis; assay: Antitubercular activity against Mycobacterium tuberculosis H37Rv assessed as reduction in CFU count by agar proportion method; format: functional
Procedure, shortened: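 Agar proportion method on 7H11 agar with 10% OADC containing 2-fold drug dilutions (0.007–2.0 µg/ml). Plates inoculated with serial 100-fold dilutions of log-phase H37Rv broth culture (~10^8 CFU/ml). Drug-free and isoniazid plates as controls. CFU counted after 21 days at 37°C, 5% CO2. MIC is the lowest concentration giving <1% of drug-free CFU.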

[8] = tested on: Mycobacterium tuberculosis; assay: fT>MIC for >= 1 log reduction in CFU count in Mycobacterium tuberculosis H37Rv in using simulated dose of at 400 mg assessed as time during compound concentration exceeds MIC of 0.12500 ug/ml assuming 7% unbound compound concentration by one compartment human pharmacokinetic model; format: functional
Procedure, shortened: (§3)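 Human steady-state simulation: one-compartment PK model fitted to patient data, chosen by AIC. Median PK parameters used to simulate total and free concentrations, assuming 5, 7, 10 or 15% unbound, for 100, 200 and 400 mg once daily. Free levels compared with MICs of 0.03125 to 0.25 µg/ml to give %T>MIC; T>MIC is the cumulative percentage of the dosing interval above MIC.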

[9] = AUC (0 to t) in mouse at 100 or 50 mg/kg, po administered as single dose; format: ADME, organism-based; set-up: dose 50 mg/kg, route oral; settings: plasma
[10] = tested on: Mycobacterium tuberculosis; assay: fT>MIC for >= 1 log reduction in CFU count in Mycobacterium tuberculosis H37Rv in using simulated dose of at 400 mg assessed as time during compound concentration exceeds MIC of 0.25000 ug/ml assuming 15% unbound compound concentration by one compartment human pharmacokinetic model; format: functional; procedure, shortened: as §3
[11] = tested on: Mycobacterium tuberculosis; assay: fT>MIC for >= 1 log reduction in CFU count in Mycobacterium tuberculosis H37Rv in using simulated dose of at 100 mg assessed as time during compound concentration exceeds MIC of 0.06250 ug/ml assuming 5% unbound compound concentration by one compartment human pharmacokinetic model; format: functional; procedure, shortened: as §1
[12] = tested on: Mycobacterium tuberculosis; assay: fT>MIC for >= 1 log reduction in CFU count in Mycobacterium tuberculosis H37Rv in using simulated dose of at 400 mg assessed as time during compound concentration exceeds MIC of 0.06250 ug/ml assuming 10% unbound compound concentration by one compartment human pharmacokinetic model; format: functional; procedure, shortened: as §1
[13] = tested on: Mycobacterium tuberculosis; assay: fT>MIC for >= 1 log reduction in CFU count in Mycobacterium tuberculosis H37Rv in using simulated dose of at 100 mg assessed as time during compound concentration exceeds MIC of 0.25000 ug/ml assuming 7% unbound compound concentration by one compartment human pharmacokinetic model; format: functional; procedure, shortened: as §1
[14] = tested on: Mycobacterium tuberculosis; assay: fT>MIC for >= 1 log reduction in CFU count in Mycobacterium tuberculosis H37Rv in using simulated dose of at 100 mg assessed as time during compound concentration exceeds MIC of 0.03125 ug/ml assuming 5% unbound compound concentration by one compartment human pharmacokinetic model; format: functional; procedure, shortened: as §1
[15] = tested on: Mycobacterium tuberculosis; assay: Antitubercular activity against Mycobacterium tuberculosis H37Rv infected in BALB/c mouse assessed as reduction in log10 CFU count at 96 mg/kg, po bid; format: functional
Procedure, shortened: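 Female 6-week BALB/c mice were aerosol-infected with log-phase H37Rv, aiming to implant ~3.5 log10 CFU. Treatment began 14 days later: gavage of cyclodextrin-micelle suspension for 24 consecutive days, total 0–4,608 mg/kg split into 3–48 equal doses, 3 mice per group. Lungs harvested 4 days after last dose and plated on selective OADC-7H11. CFU transformed as log10(x+1).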

[16] = Cmax in mouse at 100 or 50 mg/kg, po administered as single dose; format: ADME, organism-based; set-up: dose 50 mg/kg, route oral; settings: in vivo
[17] = tested on: Mycobacterium tuberculosis; assay: fT>MIC for >= 1 log reduction in CFU count in Mycobacterium tuberculosis H37Rv in using simulated dose of at 100 mg assessed as time during compound concentration exceeds MIC of 0.06250 ug/ml assuming 7% unbound compound concentration by one compartment human pharmacokinetic model; format: functional; procedure, shortened: as §1
[18] = tested on: Mycobacterium tuberculosis; assay: fT>MIC for >= 1 log reduction in CFU count in Mycobacterium tuberculosis H37Rv in using simulated dose of at 200 mg assessed as time during compound concentration exceeds MIC of 0.03125 ug/ml assuming 10% unbound compound concentration by one compartment human pharmacokinetic model; format: functional; procedure, shortened: as §1
[19] = tested on: Mycobacterium tuberculosis; assay: fT>MIC for >= 1 log reduction in CFU count in Mycobacterium tuberculosis H37Rv in using simulated dose of at 400 mg assessed as time during compound concentration exceeds MIC of 0.25000 ug/ml assuming 10% unbound compound concentration by one compartment human pharmacokinetic model; format: functional; procedure, shortened: as §3
[20] = tested on: Mycobacterium tuberculosis; assay: Antimicrobial activity against Mycobacterium tuberculosis H37Rv infected in BALB/c mouse assessed as bacteriostatic effect at 12.5 mg/kg, po administered as single dose; format: functional, organism-based; set-up: dose 12.5 mg/kg
[21] = tested on: Mycobacterium tuberculosis; assay: Antitubercular activity against Mycobacterium tuberculosis H37Rv infected in po dosed BALB/c mouse assessed as reduction in log10 CFU count by single dose study; format: functional, organism-based
[22] = tested on: Mycobacterium tuberculosis; assay: fT>MIC for >= 1 log reduction in CFU count in Mycobacterium tuberculosis H37Rv in using simulated dose of at 200 mg assessed as time during compound concentration exceeds MIC of 0.25000 ug/ml assuming 5% unbound compound concentration by one compartment human pharmacokinetic model; format: functional; procedure, shortened: as §1

O=[N+]([O-])c1cn2c(n1)OC[C@@H](OCc1ccc(OC(F)(F)F)cc1)C2 [PRETOMANID]
fT>MIC [1]: 6% | half-life [2]: 4 h | Activity [3]: Active | fT>MIC [4]: 67% | fT>MIC [5]: 0% | Activity [6]: Non-toxic | MIC [7]: 0.06 µg/mL (≈ 0.167 µM) | fT>MIC [8]: 67% | AUC(0-t) [9]: 70400 ng·h/mL | fT>MIC [10]: 67% | fT>MIC [11]: 0% | fT>MIC [12]: 100% | fT>MIC [13]: 0% | fT>MIC [14]: 46% | log10cfu [15]: 2.4 | Cmax [16]: 3800 ng/mL | fT>MIC [17]: 0% | fT>MIC [18]: 100% | fT>MIC [19]: 46% | Activity [20]: Active | Activity [21]: Dose-dependent effect | fT>MIC [22]: 0%
